Data: ChEMBL document CHEMBL1127320, “Dual-action cephalosporins incorporating a 3'-tertiary-amine-linked quinolone” (J Med Chem, 1994)
In brackets after ≈: the same amount, converted by molar mass.

What was measured:
[1] = molecular target: T1, Penicillin-binding protein 1B (Escherichia coli K-12) (UniProt P02919); assay: Affinity for penicillin binding protein 1b of Escherichia coli UB1005 (DC0) was evaluated.; parameters: unit not given here
T1 sequence (whole entry): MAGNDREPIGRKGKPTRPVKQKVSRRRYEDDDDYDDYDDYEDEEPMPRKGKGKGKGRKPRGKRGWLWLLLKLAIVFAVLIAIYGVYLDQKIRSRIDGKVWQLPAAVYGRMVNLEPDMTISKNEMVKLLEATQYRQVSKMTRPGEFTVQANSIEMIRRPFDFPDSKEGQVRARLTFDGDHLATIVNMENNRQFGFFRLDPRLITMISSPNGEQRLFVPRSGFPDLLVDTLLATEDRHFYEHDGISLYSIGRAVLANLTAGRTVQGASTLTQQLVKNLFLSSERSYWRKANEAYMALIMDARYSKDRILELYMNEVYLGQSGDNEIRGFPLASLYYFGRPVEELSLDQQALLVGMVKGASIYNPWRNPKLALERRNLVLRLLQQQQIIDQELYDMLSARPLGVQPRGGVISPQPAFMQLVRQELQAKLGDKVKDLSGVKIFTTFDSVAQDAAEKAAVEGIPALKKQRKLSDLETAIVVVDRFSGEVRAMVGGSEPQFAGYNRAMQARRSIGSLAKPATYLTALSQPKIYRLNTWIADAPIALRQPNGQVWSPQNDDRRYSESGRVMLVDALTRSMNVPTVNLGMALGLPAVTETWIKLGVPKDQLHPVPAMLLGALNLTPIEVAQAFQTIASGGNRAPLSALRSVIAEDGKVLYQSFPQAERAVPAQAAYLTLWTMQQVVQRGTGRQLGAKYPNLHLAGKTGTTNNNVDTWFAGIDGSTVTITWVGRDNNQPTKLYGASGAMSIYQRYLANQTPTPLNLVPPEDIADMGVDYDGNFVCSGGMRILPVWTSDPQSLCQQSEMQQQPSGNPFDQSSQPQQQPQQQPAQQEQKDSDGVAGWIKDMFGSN
How it was run: (§1)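 Solubilised membranes from sonicated E. coli UB1005 served as the binding-protein source. Binding was read as inhibition of [14C]penicillin G binding.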

Escherichia coli [2] = assay: In vitro minimum inhibitory concentration was measured against Escherichia coli TEM-1 (Beta lactamase producer) strain.; type: functional
How it was run: (§2)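 Streptococci were tested on brain heart infusion agar plus 20 units/mL catalase, Proteus on Mueller-Hinton with 3% agar, and others on Mueller-Hinton agar. Inocula were 100-fold-diluted overnight cultures, about 3 × 10^4 CFU/spot, read after overnight incubation at 36 °C.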

[3] = molecular target: T2, Penicillin-binding protein 1A (Escherichia coli K-12) (UniProt P02918); assay: Affinity for penicillin binding protein 1a of Escherichia coli UB1005 (DC0) was evaluated.; parameters: unit not given here; how it was run: as §1
T2 sequence (whole entry): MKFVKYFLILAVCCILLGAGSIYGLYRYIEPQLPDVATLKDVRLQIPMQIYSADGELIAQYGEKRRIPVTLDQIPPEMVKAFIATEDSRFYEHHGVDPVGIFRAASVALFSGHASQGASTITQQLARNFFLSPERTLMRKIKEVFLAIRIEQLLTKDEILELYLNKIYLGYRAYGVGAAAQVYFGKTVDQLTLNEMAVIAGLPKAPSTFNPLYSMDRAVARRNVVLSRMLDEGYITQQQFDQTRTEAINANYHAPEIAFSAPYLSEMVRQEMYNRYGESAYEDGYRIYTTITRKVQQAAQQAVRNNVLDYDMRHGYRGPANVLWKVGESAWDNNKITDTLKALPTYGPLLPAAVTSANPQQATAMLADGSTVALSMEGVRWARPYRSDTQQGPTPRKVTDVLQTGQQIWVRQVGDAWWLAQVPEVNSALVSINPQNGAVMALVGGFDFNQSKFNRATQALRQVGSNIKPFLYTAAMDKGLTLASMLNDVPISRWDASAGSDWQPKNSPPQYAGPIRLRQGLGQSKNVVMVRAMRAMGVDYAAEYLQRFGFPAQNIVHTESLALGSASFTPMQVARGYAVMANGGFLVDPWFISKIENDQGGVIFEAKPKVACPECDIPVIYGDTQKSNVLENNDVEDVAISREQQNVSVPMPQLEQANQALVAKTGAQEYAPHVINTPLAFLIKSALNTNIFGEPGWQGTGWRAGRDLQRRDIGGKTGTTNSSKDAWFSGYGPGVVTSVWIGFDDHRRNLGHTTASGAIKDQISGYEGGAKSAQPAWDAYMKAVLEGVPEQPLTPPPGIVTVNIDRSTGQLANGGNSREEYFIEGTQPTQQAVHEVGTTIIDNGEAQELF

Escherichia coli [4] = assay: Minimum inhibitory concentration against E. coli UB1005 (DC0)
Pseudomonas aeruginosa [5] = assay: In vitro minimum inhibitory concentration was measured against Pseudomonas aeruginosa 18S/H strain.; type: functional; how it was run: as §2
Escherichia coli [6] = assay: In vitro minimum inhibitory concentration was measured against Escherichia coli ATCC 25922 strain.; type: functional; how it was run: as §2
Citrobacter freundii = assay: In vitro minimum inhibitory concentration was measured against Citrobacter freundii BS-16 (beta lactamase producer) strain.; type: functional
How it was run: (§3)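 MICs were determined by agar dilution with 2-fold dilutions giving final 128–0.0156 µg/mL, extended to 0.000977 µg/mL where needed. Streptococci were tested on brain heart infusion agar plus 20 units/mL catalase, Proteus on Mueller-Hinton with 3% agar, and others on Mueller-Hinton agar. Inocula were 100-fold-diluted overnight cultures, about 3 × 10^4 CFU/spot, read after overnight incubation at 36 °C.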

Streptococcus pyogenes = assay: In vitro minimum inhibitory concentration was measured against Streptococcus pyogenes 4 strain.; type: functional; how it was run: as §2
Enterobacter cloacae [7] = assay: In vitro minimum inhibitory concentration was measured against Enterobacter cloacae 5699 strain.; type: functional
Escherichia coli [8] = assay: Minimum inhibitory concentration for DC2, a permeability mutant; how it was run: as §3
Streptococcus pneumoniae = assay: In vitro minimum inhibitory concentration was measured against Streptococcus pneumoniae 6301 strain; type: functional; how it was run: as §2
Staphylococcus aureus [9] = assay: In vitro minimum inhibitory concentration was measured against Staphylococcus aureus 753 (Methicillin resistant) strain.; type: functional
Serratia marcescens = assay: In vitro minimum inhibitory concentration was measured against Serratia marcescens 1071(beta lactamase producer) strain.; type: functional; how it was run: as §2
Proteus mirabilis = assay: In vitro minimum inhibitory concentration was measured against Proteus mirabilis 90 strain.; type: functional; how it was run: as §2
Escherichia coli [10] = assay: In vitro minimum inhibitory concentration was measured against Escherichia coli 257 strain.; type: functional; how it was run: as §2
Proteus vulgaris = assay: In vitro minimum inhibitory concentration was measured against Proteus vulgaris 1028BC (beta lactamase producer) strain.; type: functional; how it was run: as §2
Staphylococcus aureus [11] = assay: In vitro minimum inhibitory concentration was measured against Staphylococcus aureus 67-0 (Methicillin resistant) strain.; type: functional
[12] = molecular target: T3, Peptidoglycan D,D-transpeptidase MrdA (Escherichia coli K-12) (UniProt P0AD65); assay: Affinity for penicillin binding protein 2 of Escherichia coli UB1005 (DC0) was evaluated.; parameters: unit not given here; how it was run: as §1
T3 sequence (whole entry): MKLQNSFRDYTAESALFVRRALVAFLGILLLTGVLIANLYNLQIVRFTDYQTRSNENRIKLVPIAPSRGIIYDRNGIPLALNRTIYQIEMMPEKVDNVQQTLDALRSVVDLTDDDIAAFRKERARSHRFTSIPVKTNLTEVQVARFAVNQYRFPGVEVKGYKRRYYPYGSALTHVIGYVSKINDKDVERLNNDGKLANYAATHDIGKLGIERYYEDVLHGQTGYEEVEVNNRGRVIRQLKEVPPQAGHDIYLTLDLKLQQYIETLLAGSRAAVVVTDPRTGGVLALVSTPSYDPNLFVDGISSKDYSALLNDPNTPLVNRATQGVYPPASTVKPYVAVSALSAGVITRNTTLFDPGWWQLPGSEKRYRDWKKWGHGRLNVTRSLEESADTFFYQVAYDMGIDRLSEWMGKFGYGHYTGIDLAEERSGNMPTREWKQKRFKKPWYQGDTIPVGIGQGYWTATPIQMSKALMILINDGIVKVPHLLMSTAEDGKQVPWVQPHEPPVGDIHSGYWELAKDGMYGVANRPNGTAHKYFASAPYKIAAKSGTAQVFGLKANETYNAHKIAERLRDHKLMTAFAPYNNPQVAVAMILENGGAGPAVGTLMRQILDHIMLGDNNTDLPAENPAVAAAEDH

Staphylococcus aureus [13] = assay: In vitro minimum inhibitory concentration was measured against Staphylococcus aureus smith strain.; type: functional
Enterococcus faecalis = assay: In vitro minimum inhibitory concentration was measured against Enterococcus faecalis ATCC 29212 strain.; type: functional; how it was run: as §2
Pseudomonas aeruginosa [14] = assay: In vitro minimum inhibitory concentration was measured against Pseudomonas aeruginosa 8780 strain.; type: functional; how it was run: as §2
Micrococcus luteus = assay: In vitro minimum inhibitory concentration was measured against Micrococcus luteus ATCC 9341 strain.; type: functional; how it was run: as §2
[15] = tested on: Penicillin-binding protein 3 (Escherichia coli); assay: Affinity for penicillin binding protein 3 of Escherichia coli UB1005 (DC0) was evaluated.; parameters: unit not given here
Enterobacter cloacae [16] = assay: In vitro minimum inhibitory concentration was measured against Enterobacter cloacae p99 (beta lactamase producer) strain.; type: functional
Klebsiella pneumoniae = assay: In vitro minimum inhibitory concentration was measured against Klebsiella pneumoniae A strain.; type: functional; how it was run: as §2
[17] = Half life was measured as degradation by HPLC analysis.; type: ADME

Structure (SMILES)	Binding affinity [1]	MIC (Escherichia coli [2]) [µg/mL]	Binding affinity [3]	MIC (Pseudomonas aeruginosa [5]) [µg/mL]	MIC (Escherichia coli [6]) [µg/mL]	MIC (Citrobacter freundii) [µg/mL]	MIC (Streptococcus pyogenes) [µg/mL]	MIC (Enterobacter cloacae [7]) [µg/mL]	MIC (Escherichia coli [8]) [µg/mL]	MIC (Streptococcus pneumoniae) [µg/mL]	MIC (Staphylococcus aureus [9]) [µg/mL]	MIC (Serratia marcescens) [µg/mL]	MIC (Proteus mirabilis) [µg/mL]	MIC (Escherichia coli [10]) [µg/mL]	MIC (Proteus vulgaris) [µg/mL]	MIC (Staphylococcus aureus [11]) [µg/mL]	Binding affinity [12]	MIC (Staphylococcus aureus [13]) [µg/mL]	MIC (Enterococcus faecalis) [µg/mL]	MIC (Enterobacter cloacae [16]) [µg/mL]	also measured
Nc1nc(/C(=N/OCC(=O)O)C(=O)N[C@@H]2C(=O)N3C(C(=O)O)=C(CN4CCN(c5cc6c(cc5F)c(=O)c(C(=O)O)cn6C5CC5)CC4)CS[C@H]23)cs1	> 100	0.5 (≈ 0.649 µM)	> 100	4 (≈ 5.19 µM)	0.5 (≈ 0.649 µM)	1 (≈ 1.3 µM)	0.125 (≈ 0.162 µM)	1 (≈ 1.3 µM)	4 (≈ 5.19 µM)	0.25 (≈ 0.324 µM)	8 (≈ 10.4 µM)	2 (≈ 2.59 µM)	2 (≈ 2.59 µM)	0.25 (≈ 0.324 µM)	1 (≈ 1.3 µM)	32 (≈ 41.5 µM)	> 100	8 (≈ 10.4 µM)	16 (≈ 20.8 µM)	0.25 (≈ 0.324 µM)	MIC (Escherichia coli [4]): 2 µg/mL (≈ 2.59 µM); MIC (Pseudomonas aeruginosa [14]): 8 µg/mL (≈ 10.4 µM); MIC (Micrococcus luteus): 1 µg/mL (≈ 1.3 µM); Binding affinity [15]: 2; MIC (Klebsiella pneumoniae): 1 µg/mL (≈ 1.3 µM)
CC(=O)OCC1=C(C(=O)O)N2C(=O)[C@@H](NC(=O)C(O)c3ccccc3)[C@H]2SC1 (stereo partly drawn)	–	8 (≈ 19.7 µM)	–	> 128	2 (≈ 4.92 µM)	> 128	0.063 (≈ 0.155 µM)	16 (≈ 39.4 µM)	–	0.125 (≈ 0.308 µM)	128 (≈ 315 µM)	> 128	2 (≈ 4.92 µM)	2 (≈ 4.92 µM)	> 128	64 (≈ 157 µM)	–	0.5 (≈ 1.23 µM)	16 (≈ 39.4 µM)	> 128	MIC (Pseudomonas aeruginosa [14]): > 128 µg/mL; MIC (Micrococcus luteus): 0.125 µg/mL (≈ 0.308 µM); MIC (Klebsiella pneumoniae): 2 µg/mL (≈ 4.92 µM)
CO/N=C(\C(=O)N[C@@H]1C(=O)N2C(C(=O)O)=C(CN3CCNCC3)CS[C@H]12)c1csc(N)n1	100	0.5 (≈ 1.04 µM)	> 100	> 128	0.25 (≈ 0.519 µM)	128 (≈ 266 µM)	0.031 (≈ 0.0644 µM)	0.5 (≈ 1.04 µM)	0.25 (≈ 0.519 µM)	0.063 (≈ 0.131 µM)	> 128	8 (≈ 16.6 µM)	0.5 (≈ 1.04 µM)	0.25 (≈ 0.519 µM)	> 128	> 128	> 100	4 (≈ 8.31 µM)	4 (≈ 8.31 µM)	128 (≈ 266 µM)	MIC (Pseudomonas aeruginosa [14]): 64 µg/mL (≈ 133 µM); MIC (Micrococcus luteus): 0.25 µg/mL (≈ 0.519 µM); Binding affinity [15]: 100; MIC (Klebsiella pneumoniae): 0.125 µg/mL (≈ 0.26 µM)
CC(C)(O/N=C(\C(=O)N[C@@H]1C(=O)N2C(C(=O)O)=C(CN3CCN(c4cc5c(cc4F)c(=O)c(C(=O)O)cn5C4CC4)CC3)CS[C@H]12)c1csc(N)n1)C(=O)O	100	0.5 (≈ 0.626 µM)	100	2 (≈ 2.5 µM)	0.25 (≈ 0.313 µM)	0.125 (≈ 0.156 µM)	0.25 (≈ 0.313 µM)	1 (≈ 1.25 µM)	0.25 (≈ 0.313 µM)	0.25 (≈ 0.313 µM)	8 (≈ 10 µM)	1 (≈ 1.25 µM)	2 (≈ 2.5 µM)	0.25 (≈ 0.313 µM)	1 (≈ 1.25 µM)	16 (≈ 20 µM)	100	8 (≈ 10 µM)	8 (≈ 10 µM)	0.5 (≈ 0.626 µM)	MIC (Escherichia coli [4]): 4 µg/mL (≈ 5.01 µM); MIC (Pseudomonas aeruginosa [14]): 8 µg/mL (≈ 10 µM); MIC (Micrococcus luteus): 2 µg/mL (≈ 2.5 µM); Binding affinity [15]: 2; MIC (Klebsiella pneumoniae): 0.5 µg/mL (≈ 0.626 µM)
O=C(O)C1=C(CN2CCN(c3cc4c(cc3F)c(=O)c(C(=O)O)cn4C3CC3)CC2)CS[C@@H]2[C@H](NC(=O)C(C(=O)O)c3ccccc3)C(=O)N12 (stereo partly drawn)	> 100	–	> 100	–	–	0.063 (≈ 0.0893 µM)	–	–	2 (≈ 2.83 µM)	–	–	–	–	–	–	–	> 100	–	32 (≈ 45.3 µM)	0.063 (≈ 0.0893 µM)	MIC (Escherichia coli [4]): 4 µg/mL (≈ 5.67 µM); half-life [17]: 228 h; Binding affinity [15]: 100
